Measurements published in ChEMBL document CHEMBL4689842, “EUbOPEN Chemogenomics Library wave 1” (2021).

System: Fibroblast
Assay: Multiplex assay against human fibroblast
Format: toxicity, cell-based
How it was run: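 Values for tubulin, mitochondrial-mass and membrane-permeability phenotypes are per cents of cells with healthy nuclei. These cells were identified by CellPathfinder machine-learning gating of live cells that had been stained at seeding with Hoechst33342, BioTracker Green Microtubule Cytoskeleton Dye, MitoTracker Red and Annexin V Alexa Fluor 680 and imaged on a CQ1 microscope at 37°C and 5% CO2 after compound addition. The gating first set Hoechst high-intensity objects apart from normal cells, then split normal cells into healthy, pyknosed or fragmented nuclei, and pyknosed cells into mitotic or apoptotic.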

[1] = 12 h, 1 µM, compound concentration 1 uM, replicate 1
[2] = 12 h, 1 µM, compound concentration 1 uM, replicate 2
[3] = 12 h, 10 µM, compound concentration 10 uM, replicate 1
[4] = 12 h, 10 µM, compound concentration 10 uM, replicate 2
[5] = 24 h, 1 µM, compound concentration 1 uM, replicate 1
[6] = 24 h, 1 µM, compound concentration 1 uM, replicate 2
[7] = 24 h, 10 µM, compound concentration 10 uM, replicate 1
[8] = 24 h, 10 µM, compound concentration 10 uM, replicate 2
[9] = 48 h, 1 µM, compound concentration 1 uM, replicate 1
[10] = 48 h, 1 µM, compound concentration 1 uM, replicate 2
[11] = 48 h, 10 µM, compound concentration 10 uM, replicate 1
[12] = 48 h, 10 µM, compound concentration 10 uM, replicate 2

## Cc1ccc(C(=O)Nc2cccc(C(F)(F)F)c2)cc1Nc1nc(-c2cccnc2)nc2c1cnn2C
[1]
  Population Apoptotic (%): 61%
  Population Fragmented Nuclei (%): 34%
  Population Healthy Nuclei (%): 29%
  Population Hoechst High Intensity Objects (%): 10%
  Population Membrane Permeable-Phenotype (%): 28%
  Population Mitochondria Different-Phenotype (%): 3%
  Population Mitotic Cells (%): 38%
  Population Normal (%): 89%
  Population Pyknosed Nuclei (%): 35%
  Population Tubulin-Different-Phenotype (%): 53%
  Total Cell Count: 122
[2]
  Population Apoptotic (%): 50%
  Population Fragmented Nuclei (%): 14%
  Population Healthy Nuclei (%): 73%
  Population Hoechst High Intensity Objects (%): 3%
  Population Membrane Permeable-Phenotype (%): 6%
  Population Mitochondria Different-Phenotype (%): 25%
  Population Mitotic Cells (%): 50%
  Population Normal (%): 96%
  Population Pyknosed Nuclei (%): 12%
  Population Tubulin-Different-Phenotype (%): 14%
  Total Cell Count: 101
[3]
  Population Apoptotic (%): 65%
  Population Fragmented Nuclei (%): 24%
  Population Healthy Nuclei (%): 33%
  Population Hoechst High Intensity Objects (%): 13%
  Population Membrane Permeable-Phenotype (%): 34%
  Population Mitochondria Different-Phenotype (%): 37%
  Population Mitotic Cells (%): 34%
  Population Normal (%): 86%
  Population Pyknosed Nuclei (%): 41%
  Population Tubulin-Different-Phenotype (%): 88%
  Total Cell Count: 121
[4]
  Population Apoptotic (%): 61%
  Population Fragmented Nuclei (%): 18%
  Population Healthy Nuclei (%): 42%
  Population Hoechst High Intensity Objects (%): 8%
  Population Membrane Permeable-Phenotype (%): 78%
  Population Mitochondria Different-Phenotype (%): 92%
  Population Mitotic Cells (%): 38%
  Population Normal (%): 91%
  Population Pyknosed Nuclei (%): 39%
  Population Tubulin-Different-Phenotype (%): 100%
  Total Cell Count: 66
[5]
  Population Apoptotic (%): 66%
  Population Fragmented Nuclei (%): 40%
  Population Healthy Nuclei (%): 41%
  Population Hoechst High Intensity Objects (%): 14%
  Population Membrane Permeable-Phenotype (%): 19%
  Population Mitochondria Different-Phenotype (%): 5%
  Population Mitotic Cells (%): 33%
  Population Normal (%): 85%
  Population Pyknosed Nuclei (%): 17%
  Population Tubulin-Different-Phenotype (%): 43%
  Total Cell Count: 142
[6]
  Population Apoptotic (%): 27%
  Population Fragmented Nuclei (%): 12%
  Population Healthy Nuclei (%): 72%
  Population Hoechst High Intensity Objects (%): 3%
  Population Membrane Permeable-Phenotype (%): 7%
  Population Mitochondria Different-Phenotype (%): 29%
  Population Mitotic Cells (%): 72%
  Population Normal (%): 96%
  Population Pyknosed Nuclei (%): 14%
  Population Tubulin-Different-Phenotype (%): 16%
  Total Cell Count: 101
[7]
  Population Apoptotic (%): 85%
  Population Fragmented Nuclei (%): 27%
  Population Healthy Nuclei (%): 34%
  Population Hoechst High Intensity Objects (%): 10%
  Population Membrane Permeable-Phenotype (%): 42%
  Population Mitochondria Different-Phenotype (%): 44%
  Population Mitotic Cells (%): 14%
  Population Normal (%): 89%
  Population Pyknosed Nuclei (%): 37%
  Population Tubulin-Different-Phenotype (%): 81%
  Total Cell Count: 124
[8]
  Population Apoptotic (%): 90%
  Population Fragmented Nuclei (%): 26%
  Population Healthy Nuclei (%): 11%
  Population Hoechst High Intensity Objects (%): 20%
  Population Membrane Permeable-Phenotype (%): 100%
  Population Mitochondria Different-Phenotype (%): 75%
  Population Mitotic Cells (%): 9%
  Population Normal (%): 79%
  Population Pyknosed Nuclei (%): 61%
  Population Tubulin-Different-Phenotype (%): 100%
  Total Cell Count: 77
[9]
  Population Apoptotic (%): 42%
  Population Fragmented Nuclei (%): 59%
  Population Healthy Nuclei (%): 36%
  Population Hoechst High Intensity Objects (%): 23%
  Population Membrane Permeable-Phenotype (%): 15%
  Population Mitochondria Different-Phenotype (%): 0%
  Population Mitotic Cells (%): 57%
  Population Normal (%): 76%
  Population Pyknosed Nuclei (%): 4%
  Population Tubulin-Different-Phenotype (%): 59%
  Total Cell Count: 189
[10]
  Population Apoptotic (%): 75%
  Population Fragmented Nuclei (%): 65%
  Population Healthy Nuclei (%): 32%
  Population Hoechst High Intensity Objects (%): 22%
  Population Membrane Permeable-Phenotype (%): 12%
  Population Mitochondria Different-Phenotype (%): 3%
  Population Mitotic Cells (%): 25%
  Population Normal (%): 77%
  Population Pyknosed Nuclei (%): 2%
  Population Tubulin-Different-Phenotype (%): 63%
  Total Cell Count: 231
[11]
  Population Apoptotic (%): 66%
  Population Fragmented Nuclei (%): 45%
  Population Healthy Nuclei (%): 38%
  Population Hoechst High Intensity Objects (%): 21%
  Population Membrane Permeable-Phenotype (%): 40%
  Population Mitochondria Different-Phenotype (%): 18%
  Population Mitotic Cells (%): 33%
  Population Normal (%): 78%
  Population Pyknosed Nuclei (%): 16%
  Population Tubulin-Different-Phenotype (%): 88%
  Total Cell Count: 165
[12]
  Population Apoptotic (%): 60%
  Population Fragmented Nuclei (%): 56%
  Population Hoechst High Intensity Objects (%): 25%
  Population Membrane Permeable-Phenotype (%): 14%
  Population Mitochondria Different-Phenotype (%): 64%
  Population Mitotic Cells (%): 40%
  Population Normal (%): 74%
  Population Pyknosed Nuclei (%): 4%
  Population Tubulin-Different-Phenotype (%): 95%
  Total Cell Count: 146
